# From PubChem BioAssay
# This excerpt belongs to a sample that is enriched for hits.
# MDM2 E3 inh = Mdm2 E3 ligase (human) inhibition; AID 1230; cell-based MDM2 ubiquitination luciferase reporter, 2 h; 0 = plate control, 100 = twice control, blank-subtracted; Q00987; 0.11% of 210,000 active; signal enhancement, % at 5 µM;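 active means signal enhancement of 30% or more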;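 further: luminescence tracks abundance of the self-degrading MDM2-luciferase fusion protein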
#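 system = mammalian cells stably expressing self-ubiquitinating, self-degrading MDM2 E3–luciferase fusion | quantity = 2000 cells per well seeded | incubation = 4 h cell settling then 2 h compound exposure, 37 °C | signal = SteadyLite luminescence, 15 min reagent step | benchmarks = plate control and blank wells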
# S1P4 antag = human S1P4 receptor antagonism. O95977. S1P4-expressing cells, antagonist mode, reporter read-out. inhibition, % at 4.98 µM. 0.26% of 220,000 active. AID 1510; in the data active means inhibition above about 29%
# Lmaj promast = inhibitors of Leishmania major promastigote growth. Leishmania major promastigotes, resazurin fluorescence viability. inhibition, % at 10 µM. 9% of 200,000 active; in the data active means inhibition above about 50%;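 further: promastigotes grown with compound for 44 hours at 28 °C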
# S1P3 antagonist = blocks the human S1P3 receptor. Q99500. CHO S1P3 NFAT-BLA reporter, FRET fluorescence, antagonist mode. inhibition, % at 4.98 µM. 0.27% of 170,000 active;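 active means inhibition above the plate cutoff, the mean inhibition of test wells on that plate plus 3 SD, cut at about 28% in these data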;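 further: cells challenged with S1P at its EC80 of 0.8 µM; blue over green emission ratio from cleaved BLA substrate after 4 h stimulation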
# Target sequence (Q99500 whole entry, looked up): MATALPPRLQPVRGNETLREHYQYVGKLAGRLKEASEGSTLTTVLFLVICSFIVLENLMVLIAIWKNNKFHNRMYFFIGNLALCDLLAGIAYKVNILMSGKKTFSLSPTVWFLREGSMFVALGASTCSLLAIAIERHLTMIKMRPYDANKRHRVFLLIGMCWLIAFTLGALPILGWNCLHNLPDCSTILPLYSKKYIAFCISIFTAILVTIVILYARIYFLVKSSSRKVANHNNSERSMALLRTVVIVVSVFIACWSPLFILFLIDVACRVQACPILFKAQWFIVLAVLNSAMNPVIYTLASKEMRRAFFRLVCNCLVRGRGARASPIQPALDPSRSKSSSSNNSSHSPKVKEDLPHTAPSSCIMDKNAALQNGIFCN
# S1P4 agonist = human S1P4 receptor agonism; O95977; S1P4-expressing cell line, agonist reporter assay; activation, % at 4.98 µM; 0.35% of 220,000 active; in the data active means activation above about 11%
# Numbers stand for hits; . = inactive; / = not tested or not shown.
SMILES,MDM2 E3 inh,S1P4 antag,Lmaj promast,S1P3 antagonist,S1P4 agonist
O=C1N(Cc2cccc(Cl)c2)C[C@@H]2C[C@@H](c3cccc4ncccc34)N3CCC[C@@]123,.,.,100,.,.
COc1cccc(OCCNC(=O)c2cc([N+](=O)[O-])cc([N+](=O)[O-])c2)c1,.,.,83.4,.,.
CC1=CC(=O)c2ccccc2C1=O,/,.,.,.,.
Clc1ccc(SCCCCN2CCNCC2)cc1,.,.,100.2,.,.
Cc1ccc(CN2CCN(Cc3cccn3-c3nccs3)CC2CCO)cc1 (stereo unspecified),.,.,.,.,.
COc1cc2c(cc1OC)CN(C(=O)c1ccc(S(=O)(=O)N(C)c3ccccc3)cc1)CC2,.,.,99.0,.,.
CCOC(=O)CSc1nc(=O)n2cccc(C)c2n1,.,.,.,.,.
Cc1ccc(/C=C2/NC(=O)N(Cc3ccccc3)C2=O)s1,.,.,72.8,/,.
CC1=CC(C)(C)N(S(=O)(=O)c2ccc(F)cc2)c2ccccc21,.,.,.,/,.
CCCCNC(=O)C1CCN(C/C(C)=C/c2ccccc2)CC1,.,.,91,/,.
Clc1ccc(OCCOCCN2CCCCC2)c(Br)c1,.,.,100,/,.
CC1CCN(CCOCCSc2ccc(Cl)cc2)CC1,.,.,92.8,.,.
CCc1sc(C(=O)Nc2cccc(C(C)=O)c2)cc1C,.,.,.,.,.
Cc1cc(C(=O)COC(=O)CC2Sc3ccccc3NC2=O)c(C)n1-c1ccc2c(c1)OCO2 (stereo unspecified),.,.,54.9,.,.
CCOc1ccc2[nH]cc(C(=O)NCCCN3CCOCC3)c(=O)c2c1,.,.,.,.,.
Clc1ccc(/C=C/c2nc3ccccc3[nH]2)c(Cl)c1,.,.,.,/,.
CCn1c(=N)n(CC(=O)C23CC4CC(CC(C4)C2)C3)c2ccccc21,.,.,62,.,.
FC(F)(F)c1cccc(-c2noc(CN3CCOCC3)n2)c1,.,.,.,/,.
O=c1cc(O)sc2ccccc12,.,.,.,.,.
S=C(NCC1CC1)N/N=C/c1ccccc1Cl,.,.,/,.,.
CC1(C)CC(N2CCCCC2)=CC(=[N+]2CCCCC2)C1,.,.,100.1,.,.
O=C(O)C1=C(OCc2ccc(F)c(F)c2)C(=O)NCC1,.,.,.,.,.
Cc1cc(C)c(S(=O)(=O)Nc2ccccc2-c2ccccc2)c(C)c1,.,.,.,.,.
CCN(Cc1ccccc1)S(=O)(=O)c1ccc(S(=O)(=O)N(Cc2ccccn2)Cc2ccco2)cc1,.,.,.,/,.
Cc1cc(C)c(NC(=S)NCC2CCN(C(C)c3ccccc3)C2)c(C)c1 (stereo unspecified),.,.,.,.,.
SMILES,MDM2 E3 inh,S1P4 antag,Lmaj promast,S1P3 antagonist,S1P4 agonist
COc1cc(/C=N/NC(=O)Cc2csc(N3CCOCC3)n2)cc(OC)c1O,.,.,.,.,.
Cc1ccccc1OCc1nc(-c2ccc(NC(=O)c3ccco3)cc2)no1,.,.,.,/,.
CCO[C@@H]1OC(C(=O)N2CCCCCCC2)=C[C@H](C2CCCCC2)[C@H]1CCCO,/,.,.,.,.
Cc1ccc(C(=O)NC(=S)Nc2ccc(S(=O)(=O)N(C)c3ccccc3)cc2)cc1,.,.,.,/,.
COc1ccc(CCNC(=O)c2c(O)c3c([nH]c2=O)CCCC3)cc1,.,.,.,/,.
CC(C)(C)c1ccc(NC(=O)COC(=O)CCN2C(=O)c3cccc([N+](=O)[O-])c3C2=O)cc1,.,.,.,.,.
O=C(CCN1CCc2ccccc2C1)c1ccc2c(c1)OCCO2,.,.,100,.,.
CN(C)S(=O)(=O)c1cccc(NC(=S)N(CCC#N)Cc2cccnc2)c1,.,.,.,.,.
O=C(CCNC(=O)c1ccccc1Cl)Nc1nccs1,.,.,.,.,.
CS(=O)(=O)N1CCCC(C(=O)NCCc2ccccc2)C1 (stereo unspecified),.,.,.,.,.
COCCCNCCCCOc1ccc(C)cc1[N+](=O)[O-],.,.,99,.,.
CN(C)C(=O)C(CCN1CCC(O)(c2ccc(Cl)cc2)CC1)(c1ccccc1)c1ccccc1,/,.,97,.,.
CC1=C(C(=O)OCC(Br)(Br)Br)C(c2ccc(Br)cc2)NC(=O)N1CCCC(=O)O (stereo unspecified),/,.,.,.,.
O=C(CSc1nc2ccccc2[nH]1)Nc1ccc2c(c1)CCC2,.,.,76.3,.,.
COCCNC(=O)Cn1nc(C)c([N+](=O)[O-])c1C,.,.,.,.,.
Cc1ncc(CN2CCC(CO)(CCc3ccccc3)CC2)s1,.,.,83.9,.,.
CCCNCc1cc(OC)c(OCc2ccccc2)cc1Br,/,.,.,.,.
Clc1cccc(C[n+]2cc(-c3ccccc3)n3c2CCC3)c1,.,.,99,.,.
CCC(c1nnnn1C1CCCCC1)N1CCN(C2CCCC2)CC1 (stereo unspecified),.,.,65,.,.
CC(C)NCCOCCOc1ccc(Cl)cc1Br,.,.,94.5,.,.
O=S(=O)(Cc1ccccc1)N1CCC(N2CCN(c3ccccc3)CC2)CC1,.,.,98.0,.,.
CCn1ncc(Br)c1C(=O)Nc1ccc(C(=O)OC(C)C)cc1,.,.,.,/,.
CCOC(=O)C1CCN(Cc2cnc(Oc3ccc(Cl)cc3C)s2)CC1,.,.,90.0,/,.
Cc1ccc(Cl)c(OCCN2CCCC(C)C2)c1 (stereo unspecified),.,.,91,.,.
COc1ccc(N2C(=O)C(CN3CCN(C)CC3)C2c2ccccc2)cc1 (stereo unspecified),.,.,95.3,.,.
SMILES,MDM2 E3 inh,S1P4 antag,Lmaj promast,S1P3 antagonist,S1P4 agonist
CCOC(=O)N1CCC(N2C(=O)c3ccccc3C2Nc2ccc(S(=O)(=O)N3CCOCC3)cc2)CC1 (stereo unspecified),.,.,.,.,.
Cc1ccc(CN2CCN(/N=C\C=C\c3ccccc3)CC2)cc1,.,.,.,.,.
CCOC(=O)N1CCN(C(=O)c2ccc3nc(N4CCCCC4)sc3c2)CC1,.,.,.,.,.
Cc1ccc(-c2ccc(=O)n(CCC(=O)NCCN3CCCCC3C)n2)cc1 (stereo unspecified),.,.,.,.,.
N#CCSc1nc2sc3c(c2c(=O)n1C1CCCCC1)CCCC3,.,.,56,/,.
O=C(NCCN1CCc2ccccc2C1)C1CCN(S(=O)(=O)N2CCC3(CC2)OCCO3)CC1,.,.,.,.,.
CC(=O)NC1(C(F)(F)F)NC(=O)N(c2ccc(F)cc2)C1=O (stereo unspecified),.,.,.,.,.
Clc1ccc(OCc2nnc(SCCN3CCCCC3)n2Cc2ccco2)cc1,.,.,100.5,.,.
CSc1ccc(CN2CCN(CCC(C)C)C(CCO)C2)cc1 (stereo unspecified),.,.,78.0,.,.
O=C1C2C3C=CC(C3=C(c3ccccc3)c3ccccc3)C2C(=O)N1CCO (stereo unspecified),.,.,98,/,.
S=c1[nH]nc(-c2ccncc2)n1/N=C/C(Cl)=C\c1ccccc1,.,.,53.1,.,.
COc1ccc2nc(SCC(=O)NC3CCCc4ccccc43)[nH]c2c1 (stereo unspecified),.,.,74.7,.,.
CCOc1ccc(C2CC(=O)N(Nc3ccc([N+](=O)[O-])cc3[N+](=O)[O-])C2=O)cc1 (stereo unspecified),.,.,/,.,.
